Assay results taken from article PMC3924769 (Cell metabolism, 2014).

Columns and labels:
DAF-12 [1] = target: T1, DAF-12 (Caenorhabditis elegans, UniProt G5EFF5); test: Alphascreen assay for ligand-dependent recruitment of SRC1-4 peptide by DAF-12; type: biochemical, C. elegans; settings: read-out: EC50, recruitment of SRC1-4 peptide by DAF-12
T1 sequence (G5EFF5 1-753): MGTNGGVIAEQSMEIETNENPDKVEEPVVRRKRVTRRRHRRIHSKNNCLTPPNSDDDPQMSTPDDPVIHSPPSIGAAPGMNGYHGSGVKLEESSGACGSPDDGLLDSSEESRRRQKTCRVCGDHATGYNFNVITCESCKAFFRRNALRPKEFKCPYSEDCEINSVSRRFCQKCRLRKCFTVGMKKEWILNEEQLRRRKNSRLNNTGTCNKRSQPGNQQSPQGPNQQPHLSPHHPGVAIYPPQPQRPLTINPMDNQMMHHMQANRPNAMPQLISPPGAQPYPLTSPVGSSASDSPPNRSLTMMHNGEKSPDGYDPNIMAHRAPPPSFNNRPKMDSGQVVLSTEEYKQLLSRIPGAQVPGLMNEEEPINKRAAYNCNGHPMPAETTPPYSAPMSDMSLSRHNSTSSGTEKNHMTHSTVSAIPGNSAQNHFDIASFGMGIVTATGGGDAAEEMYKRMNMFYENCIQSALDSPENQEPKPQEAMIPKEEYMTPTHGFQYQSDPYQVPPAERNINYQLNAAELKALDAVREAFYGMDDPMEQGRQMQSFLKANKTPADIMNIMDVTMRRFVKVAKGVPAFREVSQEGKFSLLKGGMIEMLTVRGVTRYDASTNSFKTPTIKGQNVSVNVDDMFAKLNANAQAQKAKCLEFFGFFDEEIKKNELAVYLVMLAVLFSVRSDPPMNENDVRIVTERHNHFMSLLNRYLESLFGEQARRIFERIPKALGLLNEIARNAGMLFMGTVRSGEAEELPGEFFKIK
Summary of the method: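 Test compound binding to DAF-12 was measured by AlphaScreen as ligand-dependent recruitment of the SRC1-4 peptide, which carries the SRC-1 NR-box motif. Signal was expressed as fold activation over an ethanol control and reported as mean ±SEM.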

daf-9(dh6) worms = test: daf-9; type: in vivo, C. elegans; settings: 27 °C; for daf-9(dh6) dauer rescue activity (in vivo), in words: 0.1 nM – 500 nM tested
Summary of the method: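 Test compound in ethanol (0.1–500 nM final, calculated over the agar volume) or ethanol alone was mixed with concentrated E. coli OP50 and plated on cholesterol-free NGM agar. About 100 daf-9(dh6) eggs from a 4–8 h egg lay were added per plate and scored for dauer arrest versus development after 60 h at 27 °C. A reference dafachronic acid at 100 nM was the positive control. Two replicates, mean ±SD.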

DAF-12 [2] = target: T1, DAF-12; test: Luciferase assay for DAF-12 transcriptional activation in HEK-293T cells; type: cell-based, C. elegans; settings: 1 nM – 3125 nM tested
Summary of the method: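 HEK-293T cells were calcium-phosphate co-transfected with full-length DAF-12, a mir84p-luciferase reporter, GFP and β-galactosidase vectors. Ethanol solutions of test compound (1–3125 nM), or ethanol alone, were added 8 h post-transfection. Luciferase and β-galactosidase activities were read 16 h after addition. A reference dafachronic acid at 100 nM was the positive control. Triplicates, mean ±SD.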

[3] = tested on: glp-1;daf-36 double mutant worms; test: Lifespan of germline-deficient glp-1; type: in vivo, C. elegans; settings: 100 nM, glp-1;daf-36 worms

EC50 (DAF-12 [1]) [nM]	DAF-12 activation in luciferase assay (in vitro), in words (DAF-12 [2])	EC50 (daf-9(dh6) worms; read-out: EC50, daf-9(dh6) dauer rescue, plate based assay, synthetic compound) [nM]	SMILES	daf-9(dh6) dauer rescue activity (in vivo), in words (daf-9(dh6) worms)	Restoration of glp-1-dependent lifespan extension [3]
200	active	–	C[C@H](CCC[C@H](C)C(=O)O)[C@H]1CC[C@H]2C3=CCC4C[C@H](O)CC[C@]4(C)[C@H]3CC[C@]12C (stereo partly drawn) [3α-OH-Δ^7-DA, (25S)-3α-hydroxy cholest-7-enoic acid]	active	–
–	active	–	C[C@H](CCC[C@H](C)C(=O)O)[C@H]1CC[C@H]2[C@@H]3CCC4CC(=O)CC[C@]4(C)[C@H]3CC[C@]12C (stereo partly drawn) [Δ^0-DA, (25S)-3-keto-cholestanoic acid]	active	–
15	–	2	CC(CCC[C@@H](C)[C@H]1CC[C@H]2C3=CCC4CC(=O)C=C[C@]4(C)[C@H]3CC[C@]12C)C(=O)O (some centres unmarked) [Δ^1,7-DA, 3-oxocholesta-1,7-dienoic acid]	–	fully restore glp-1-dependent lifespan extension
8	–	–	C[C@H](CCC[C@H](C)C(=O)O)[C@H]1CC[C@H]2C3=CC[C@H]4CC(=O)CC[C@]4(C)[C@H]3CC[C@]12C [Δ^7-DA, Δ^7-dafachronic acid, reference compound]	–	fully restore glp-1-dependent lifespan extension

SMILES	EC50 (DAF-12 [1]) [nM]	DAF-12 activation in luciferase assay (in vitro), in words (DAF-12 [2])	EC50 (daf-9(dh6) worms; read-out: EC50, daf-9(dh6) dauer rescue, plate based assay, synthetic compound) [nM]	daf-9(dh6) dauer rescue activity (in vivo), in words (daf-9(dh6) worms)	Restoration of glp-1-dependent lifespan extension [3]
CC(CCCC(C)C1CCC2C3=CCC4CC(O)CCC4(C)C3CCC21C)C(=O)O (stereo not drawn) [3β-OH-Δ^7-DA]	–	did not activate DAF-12 in mammalian cells at any tested concentration	–	–	–
